Calls of active or inactive are those of the source. The calls are words filed in the database; no cut-off is given here.
Experiments:
[1] = target: T1, Receptor-interacting serine/threonine-protein kinase 1 (Homo sapiens, UniProt Q13546); assay: Inhibition of RIP1 (unknown origin) using MBP as substrate preincubated for 15 mins followed by MBP/ATP mixture addition measured after 90 mins by ADP-Glo kinase assay
T1 sequence (Q13546 whole entry): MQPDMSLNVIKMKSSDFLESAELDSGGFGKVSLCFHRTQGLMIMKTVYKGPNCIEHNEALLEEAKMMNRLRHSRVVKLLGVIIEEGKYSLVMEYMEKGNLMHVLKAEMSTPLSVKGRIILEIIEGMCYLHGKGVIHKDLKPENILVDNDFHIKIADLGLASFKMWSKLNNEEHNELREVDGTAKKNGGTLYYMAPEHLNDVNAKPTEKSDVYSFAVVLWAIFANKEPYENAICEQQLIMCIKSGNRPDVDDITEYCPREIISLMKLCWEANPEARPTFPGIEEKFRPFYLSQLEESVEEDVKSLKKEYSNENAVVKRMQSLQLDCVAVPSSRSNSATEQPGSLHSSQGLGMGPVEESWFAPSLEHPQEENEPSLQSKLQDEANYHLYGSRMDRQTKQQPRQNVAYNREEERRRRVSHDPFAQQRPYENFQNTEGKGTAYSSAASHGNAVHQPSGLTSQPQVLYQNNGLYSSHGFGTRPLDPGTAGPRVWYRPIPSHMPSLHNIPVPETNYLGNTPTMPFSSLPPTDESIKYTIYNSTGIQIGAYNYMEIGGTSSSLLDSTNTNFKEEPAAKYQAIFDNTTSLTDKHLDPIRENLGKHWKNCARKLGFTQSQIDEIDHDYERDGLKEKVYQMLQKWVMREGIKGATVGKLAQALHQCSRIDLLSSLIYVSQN
In short: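 Recombinant RIP1 pre-incubated 15 min with compound or DMSO in 25 mM HEPES pH 7.2, 20 mM MgCl2, 12.5 mM MnCl2, 5 mM EGTA, 2 mM EDTA, 12.5 mM β-glycerol phosphate, 2 mM DTT. Reaction started with ATP (50 μM final) and MBP (20 μM final), run 90 min at room temperature. ADP-Glo luminescence read-out.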

[2] = Half life in human liver microsomes in presence of NADPH by LC-MS/MS analysis; type: ADME, microsome
[3] = Intrinsic clearance in human liver microsomes assessed per mg protein in presence of NADPH by LC-MS/MS analysis; type: ADME, microsome; conditions: read-out: CLH
[4] = target: Receptor-interacting serine/threonine-protein kinase 3 (Homo sapiens) (UniProt Q9Y572); assay: Inhibition of TNFalpha/z-VAD-FMK-induced RIP3 phosphorylation at Ser-227 residue in human HT-29 cells by Western blot method; type: cell-based
Chain of Receptor-interacting serine/threonine-protein kinase 3 (Homo sapiens) (Q9Y572 whole entry, looked up): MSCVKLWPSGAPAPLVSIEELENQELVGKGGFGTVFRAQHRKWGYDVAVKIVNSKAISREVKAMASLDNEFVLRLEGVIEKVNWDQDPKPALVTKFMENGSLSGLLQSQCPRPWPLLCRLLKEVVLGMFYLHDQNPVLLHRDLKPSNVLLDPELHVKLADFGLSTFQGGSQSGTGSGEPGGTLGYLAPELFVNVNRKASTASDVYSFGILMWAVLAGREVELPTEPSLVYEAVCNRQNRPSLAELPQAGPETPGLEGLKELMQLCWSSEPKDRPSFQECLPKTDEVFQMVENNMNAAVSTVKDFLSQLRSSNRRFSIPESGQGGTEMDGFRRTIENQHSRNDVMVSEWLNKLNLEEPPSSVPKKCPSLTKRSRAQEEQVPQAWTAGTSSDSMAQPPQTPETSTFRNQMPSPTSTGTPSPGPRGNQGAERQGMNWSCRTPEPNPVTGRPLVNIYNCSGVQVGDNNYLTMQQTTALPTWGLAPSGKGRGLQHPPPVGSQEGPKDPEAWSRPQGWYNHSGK

[5] = Half life in C57BL/6J mouse at 2 mg/kg, iv by LC-MS/MS analysis; type: ADME, organism-based; conditions: in vivo
In short: (§1)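 C57BL/6 mice (n = 3) dosed IV, IP or PO; blood sampled by eye puncture at various time points; plasma levels by LC-MS/MS; parameters from individual animal data by non-compartmental analysis.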

[6] = Bioavailability in C57BL/6J mouse at 10 mg/kg, ip by LC-MS/MS analysis; type: ADME, organism-based; conditions: in vivo; in short: as §1
Mus musculus [7] = assay: Protection against TNFalpha-induced mortality in C57BL/6J mouse assessed as survival rate at 3 mg/kg, ip pretreated for 17 mins followed by TNFalpha injection and subsequent compound treatment once in every 12 hrs measured every 30 mins up to 60 hrs post TNFalpha injection during compound dosing (reference value: 50%); type: functional
Mus musculus [8] = assay: Protection against TNFalpha-induced mortality in C57BL/6J mouse assessed as survival rate at 6 mg/kg, ip administered as single dose 17 mins before TNFalpha injection measured every 30 mins up to 60 hrs post TNFalpha injection (reference value: 50%); type: functional
Mus musculus [9] = assay: Protection against TNFalpha-induced mortality in ip dosed C57BL/6J mouse assessed as increase in survival rate pretreated for 17 mins followed by TNFalpha injection and subsequent compound treatment once in every 12 hrs measured every 30 mins up to 60 hrs post TNFalpha injection during compound dosing; type: functional, organism-based
In short: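 C57BL/6 mice, 6-8 weeks, ~20 g, randomized (n = 6~10). Given 5.5 μg mTNFα (~0.25 mg/kg) IV in endotoxin-free PBS, 0.2 mL. Compound IP 17 min before TNFα: either once at 6 mg/kg or […], 1, 3 mg/kg then every 12 h; vehicle controls. Survival checked every 30 min to 60 h.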

Mus musculus [10] = assay: Protection against TNFalpha-induced multiorgan damage in C57BL/6J mouse assessed as inhibition of TNFalpha-induced increase in IL-1beta level at 0.3 to 3 mg/kg, ip pretreated for 17 mins followed by TNFalpha injection and subsequent compound treatment once in every 12 hrs measured after 12 hrs; type: functional, organism-based
In short: (§2)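 C57BL/6 mice given 4 μg mTNFα (~0.18 mg/kg) IV. Compound 0.3, 1, 3 mg/kg IP 17 min before and then every 12 h; vehicle controls. Blood taken 12 h and 24 h after TNFα. Assays: IL-6 and IL-1β; serum LDH, CK, AST, creatinine, BUN, amylase.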

Mus musculus [11] = assay: Protection against TNFalpha-induced multiorgan damage in C57BL/6J mouse assessed as serum amylase level at 0.3 to 3 mg/kg, ip pretreated for 17 mins followed by TNFalpha injection and subsequent compound treatment once in every 12 hrs measured 24 hrs post TNFalpha injection; type: functional, organism-based; in short: as §2
Mus musculus [12] = assay: Protection against TNFalpha-induced multiorgan damage in C57BL/6J mouse assessed as serum AST level at 0.3 to 3 mg/kg, ip pretreated for 17 mins followed by TNFalpha injection and subsequent compound treatment once in every 12 hrs measured 24 hrs post TNFalpha injection; type: functional, organism-based; in short: as §2
Mus musculus [13] = assay: Protection against TNFalpha-induced thymus damage in C57BL/6J mouse assessed as reduction in macrophages infiltration at 0.3 to 3 mg/kg, ip pretreated for 17 mins followed by TNFalpha injection and subsequent compound treatment once in every 12 hrs measured 24 hrs post TNFalpha injection by hematoxylin and eosin staining based assay; type: functional, organism-based
In short: (§3)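 Mice given mTNFα IV; compound 0.3, 1, 3 mg/kg IP 17 min before and every 12 h. Killed 24 h post-TNFα. Organs fixed 24 h in 10% neutral buffered formalin, paraffin-embedded, 5-μm sections, H&E stained; ×200, at least three mice each.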

Mus musculus [14] = assay: Protection against TNFalpha-induced myocardium damage in C57BL/6J mouse at 0.3 to 3 mg/kg, ip pretreated for 17 mins followed by TNFalpha injection and subsequent compound treatment once in every 12 hrs measured 24 hrs post TNFalpha injection by hematoxylin and eosin staining based assay; type: functional, organism-based; in short: as §3
Mus musculus [15] = assay: Protection against TNFalpha-induced kidney damage in C57BL/6J mouse at 0.3 to 3 mg/kg, ip pretreated for 17 mins followed by TNFalpha injection and subsequent compound treatment once in every 12 hrs measured 24 hrs post TNFalpha injection by hematoxylin and eosin staining based assay; type: functional, organism-based; in short: as §3
Cytochrome P450 2D6 = Cytochrome P450 2D6 (Homo sapiens, UniProt P10635); assay: Inhibition of CYP2D6 (unknown origin); type: ADME
Chain of Cytochrome P450 2D6 (P10635 whole entry): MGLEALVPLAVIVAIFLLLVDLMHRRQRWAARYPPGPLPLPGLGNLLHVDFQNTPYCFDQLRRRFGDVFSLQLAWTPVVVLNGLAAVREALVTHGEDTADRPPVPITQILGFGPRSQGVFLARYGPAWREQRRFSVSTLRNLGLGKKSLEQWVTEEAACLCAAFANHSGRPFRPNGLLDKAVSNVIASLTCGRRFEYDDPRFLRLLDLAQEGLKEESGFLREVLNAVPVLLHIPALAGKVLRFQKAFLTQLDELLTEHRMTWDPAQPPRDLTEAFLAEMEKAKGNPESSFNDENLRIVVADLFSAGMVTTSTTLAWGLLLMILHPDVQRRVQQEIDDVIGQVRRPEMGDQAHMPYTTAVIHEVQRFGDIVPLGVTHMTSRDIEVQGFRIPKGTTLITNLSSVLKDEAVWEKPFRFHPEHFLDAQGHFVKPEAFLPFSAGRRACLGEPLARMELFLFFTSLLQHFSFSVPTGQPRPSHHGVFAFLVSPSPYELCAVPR

Cytochrome P450 3A4 = Cytochrome P450 3A4 (Homo sapiens, UniProt P08684); assay: Inhibition of CYP3A4 (unknown origin); type: ADME
Chain of Cytochrome P450 3A4 (P08684 whole entry): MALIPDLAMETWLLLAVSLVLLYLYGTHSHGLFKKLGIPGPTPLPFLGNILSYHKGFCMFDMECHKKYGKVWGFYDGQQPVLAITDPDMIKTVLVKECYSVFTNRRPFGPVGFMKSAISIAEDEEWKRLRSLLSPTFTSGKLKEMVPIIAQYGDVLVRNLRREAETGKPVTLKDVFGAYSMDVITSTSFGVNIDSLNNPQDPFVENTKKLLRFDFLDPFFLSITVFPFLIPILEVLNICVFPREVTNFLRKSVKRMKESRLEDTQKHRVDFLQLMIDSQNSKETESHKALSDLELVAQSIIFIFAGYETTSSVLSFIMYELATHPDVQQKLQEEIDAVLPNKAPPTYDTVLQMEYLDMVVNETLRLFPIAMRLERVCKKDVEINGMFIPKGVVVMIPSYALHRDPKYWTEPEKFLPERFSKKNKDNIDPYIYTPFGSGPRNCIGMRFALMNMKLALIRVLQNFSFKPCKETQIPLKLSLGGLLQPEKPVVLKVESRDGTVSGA

[16] = target: Voltage-gated inwardly rectifying potassium channel KCNH2 (Homo sapiens, UniProt Q12809); assay: Inhibition of human ERG at 30 uM by manual patch clamp method
Chain of Voltage-gated inwardly rectifying potassium channel KCNH2 (Q12809 whole entry): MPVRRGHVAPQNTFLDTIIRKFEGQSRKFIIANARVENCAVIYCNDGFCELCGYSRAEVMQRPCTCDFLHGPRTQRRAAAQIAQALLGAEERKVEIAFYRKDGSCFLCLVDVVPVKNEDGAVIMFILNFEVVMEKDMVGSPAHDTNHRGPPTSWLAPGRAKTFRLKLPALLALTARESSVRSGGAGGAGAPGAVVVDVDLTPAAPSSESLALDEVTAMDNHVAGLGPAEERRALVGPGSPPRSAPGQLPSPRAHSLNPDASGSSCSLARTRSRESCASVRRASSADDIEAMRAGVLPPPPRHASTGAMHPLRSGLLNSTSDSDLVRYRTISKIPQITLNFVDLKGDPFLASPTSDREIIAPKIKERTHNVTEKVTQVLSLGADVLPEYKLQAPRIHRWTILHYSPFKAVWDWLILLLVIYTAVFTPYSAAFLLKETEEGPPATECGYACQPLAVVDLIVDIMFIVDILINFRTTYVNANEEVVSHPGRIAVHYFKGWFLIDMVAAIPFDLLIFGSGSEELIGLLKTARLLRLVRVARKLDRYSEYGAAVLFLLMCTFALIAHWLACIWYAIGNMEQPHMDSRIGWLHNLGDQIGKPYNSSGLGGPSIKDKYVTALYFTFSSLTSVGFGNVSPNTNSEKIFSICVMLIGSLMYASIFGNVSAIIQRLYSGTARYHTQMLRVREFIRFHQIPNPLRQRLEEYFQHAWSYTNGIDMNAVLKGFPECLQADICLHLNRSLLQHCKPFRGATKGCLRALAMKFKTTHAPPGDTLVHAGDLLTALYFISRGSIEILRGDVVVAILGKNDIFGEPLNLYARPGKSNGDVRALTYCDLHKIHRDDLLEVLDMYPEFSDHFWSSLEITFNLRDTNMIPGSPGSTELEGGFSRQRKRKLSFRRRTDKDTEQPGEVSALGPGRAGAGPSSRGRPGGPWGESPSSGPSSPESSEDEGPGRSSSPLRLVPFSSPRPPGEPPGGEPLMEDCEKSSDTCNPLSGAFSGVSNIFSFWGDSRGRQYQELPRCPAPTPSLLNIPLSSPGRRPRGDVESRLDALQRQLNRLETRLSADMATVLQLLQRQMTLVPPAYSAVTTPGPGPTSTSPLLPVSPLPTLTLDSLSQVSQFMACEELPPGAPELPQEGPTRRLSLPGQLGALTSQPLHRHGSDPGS
In short: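 Manual patch clamp on hERG channel, tested up to 30 μM.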

Mus musculus [17] = assay: Toxicity in C57BL/6J mouse assessed as injury at 50 mg/kg administered once in every 3 hrs for 24 hrs; type: organism-based; conditions: in vivo
In short: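 Mice dosed 50 mg/kg every 3 h for 24 h and examined for injury.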

CCC(C)(C)C(=O)N(O)Cc1ccccc1
IC50 [1]: 13 nM
half-life [2]: 2.13 h
microsomal CLint [3]: 5.4 µL/min/mg
inhibition [4]: Active
half-life [5]: 3.1 h
bioavailability [6]: 100%
survival at 3 mg/kg (Mus musculus [7]): 100%
survival at 6 mg/kg (Mus musculus [8]): 100%
Activity (Mus musculus [9]): Dose-dependent effect
inhibition (Mus musculus [10]): Active
Activity (Mus musculus [11]): Active
Activity (Mus musculus [12]): Active
Activity (Mus musculus [13]): Active
Activity (Mus musculus [14]): Active
Activity (Mus musculus [15]): Active
IC50 (Cytochrome P450 2D6): > 50000 nM
IC50 (Cytochrome P450 3A4): > 3500 nM
inhibition (INH) [16]: Not Active
Activity (Mus musculus [17]): Non-Toxic
